Results as given in ChEMBL document CHEMBL1122179, “1-(alkylamino)isochromans: hypotensives with peripheral and central activities” (J Med Chem, 1982).

Experiments:
[1] = system: Rattus norvegicus; assay: Pressor effects of intravenous phenylephrine (2.5 ug/kg) was measured in anesthetized rats at 0 min.; format: functional
Procedure, shortened: (§1)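 Female Sprague-Dawley rats (200–300 g), anesthetized iv with α-chloralose (40 mg/kg), urethane (40 mg/kg) and pentobarbital (15 mg/kg). Carotid artery catheter for blood pressure and heart rate, jugular vein for drugs. Test agent given at 1.0 mg/kg iv in 0.1 M citric acid (1 mg/mL). Pressor responses to iv norepinephrine 0.1 μg/kg, phenylephrine 2.5 μg/kg and angiotensin I 0.1 μg/kg were taken before and 15, 30, 45 and 60 min after dosing. Mean ± SEM.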

[2] = system: Rattus norvegicus; assay: Heart rate of compound was measured in anesthetized rats at 0 min.; format: functional; procedure, shortened: as §1
[3] = system: Rattus norvegicus; assay: Heart rate of compound was measured in anesthetized rats at 60 min.; format: functional; procedure, shortened: as §1
[4] = system: Rattus norvegicus; assay: Delta BP refers to oral hypotensive activity of compound which is evaluated at 4 hr and 24 hr in restrained, normotensive conscious rats at a dose of 5 mg/kg; -9/-3; format: functional
Procedure, shortened: (§2)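 Female Sprague-Dawley rats, normotensive, restrained in a towel. Blood pressure was read directly via chronic indwelling aortic cannulas exteriorized at the nape, before and 4 and 24 h after an oral dose suspended in carboxymethylcellulose (10 mL/kg). Values from two animals were averaged at each time; a mean change of at least 5 mmHg was taken as significant (p < 0.05).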

[5] = molecular target: T1, Adrenergic receptor alpha-2 (Rattus norvegicus, UniProt P22086+P19328+P22909); assay: Compound was tested for the inhibition of [3H]clonidine binding Alpha-2 adrenergic receptor of crude rat brain membrane
T1 sequence (P22086 whole entry): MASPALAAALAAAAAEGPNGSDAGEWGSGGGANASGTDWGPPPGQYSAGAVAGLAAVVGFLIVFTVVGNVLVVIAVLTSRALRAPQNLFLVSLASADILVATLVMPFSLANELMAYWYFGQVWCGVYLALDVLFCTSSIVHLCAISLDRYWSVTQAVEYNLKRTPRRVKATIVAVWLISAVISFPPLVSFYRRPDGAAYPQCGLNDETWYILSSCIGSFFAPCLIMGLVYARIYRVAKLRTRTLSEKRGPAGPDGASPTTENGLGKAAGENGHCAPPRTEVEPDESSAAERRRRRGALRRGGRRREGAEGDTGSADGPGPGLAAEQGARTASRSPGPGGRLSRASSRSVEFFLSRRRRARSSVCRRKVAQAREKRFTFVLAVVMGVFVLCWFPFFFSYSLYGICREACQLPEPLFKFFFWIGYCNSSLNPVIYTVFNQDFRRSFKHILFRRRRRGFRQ
T1 sequence (P19328 whole entry): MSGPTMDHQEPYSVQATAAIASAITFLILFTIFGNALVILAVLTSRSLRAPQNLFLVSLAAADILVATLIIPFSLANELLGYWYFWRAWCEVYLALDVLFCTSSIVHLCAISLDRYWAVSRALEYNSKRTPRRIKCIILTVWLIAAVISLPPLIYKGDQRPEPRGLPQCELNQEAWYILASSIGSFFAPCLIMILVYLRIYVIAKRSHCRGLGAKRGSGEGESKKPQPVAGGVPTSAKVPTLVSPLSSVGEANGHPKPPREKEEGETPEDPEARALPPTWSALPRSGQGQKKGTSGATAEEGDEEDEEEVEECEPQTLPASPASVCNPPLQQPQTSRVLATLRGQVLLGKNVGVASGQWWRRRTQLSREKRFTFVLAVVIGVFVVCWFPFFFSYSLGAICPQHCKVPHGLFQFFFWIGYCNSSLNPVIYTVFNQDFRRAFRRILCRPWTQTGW
T1 sequence (P22909 whole entry): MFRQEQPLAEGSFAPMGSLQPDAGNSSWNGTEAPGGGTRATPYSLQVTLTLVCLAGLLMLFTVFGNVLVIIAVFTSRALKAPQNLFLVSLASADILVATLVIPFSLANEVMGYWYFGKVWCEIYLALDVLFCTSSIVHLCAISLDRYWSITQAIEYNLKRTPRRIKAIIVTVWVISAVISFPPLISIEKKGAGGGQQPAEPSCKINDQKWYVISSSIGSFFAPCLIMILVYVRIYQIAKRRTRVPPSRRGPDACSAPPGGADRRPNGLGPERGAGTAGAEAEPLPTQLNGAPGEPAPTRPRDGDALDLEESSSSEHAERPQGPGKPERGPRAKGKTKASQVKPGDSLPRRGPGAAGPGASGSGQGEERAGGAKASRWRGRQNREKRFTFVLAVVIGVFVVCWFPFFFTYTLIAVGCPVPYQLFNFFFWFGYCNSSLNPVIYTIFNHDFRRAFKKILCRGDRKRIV

[6] = system: Rattus norvegicus; assay: Pressor effects of intravenous phenylephrine (2.5 ug/kg) was measured in anesthetized rats at 60 min.; format: functional
Procedure, shortened: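 Female Sprague–Dawley rats (200–300 g) anesthetized iv with α-chloralose 40 mg/kg, urethane 40 mg/kg and pentobarbital 15 mg/kg. Carotid artery catheterized for blood pressure, jugular vein for drugs. Pressor response to iv phenylephrine 2.5 µg/kg measured before and 15, 30, 45, 60 min after 1.0 mg/kg iv test drug dissolved in 0.1 M citric acid (1 mg/mL). Mean ± SEM.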

[7] = system: Rattus norvegicus; assay: Delta BP refers to oral hypotensive activity of compound which is evaluated at 4 hr and 24 hr in restrained, normotensive conscious rats at a dose of 15 mg/kg; -20/-18; format: functional; procedure, shortened: as §2

Compound `COc1cc2c(cc1OC)C(CCN1CCN(c3ccc(F)cc3)CC1)OCC2` (configuration not stated) has a Pressor response [1] of 48 mmHg, an HR [2] of 417 beats min-1 and an HR [3] of 426 beats min-1. For the same compound, the Delta blood pressure [4] was -9 mmHg, the Ki [5] was 62 nM and the Pressor response [6] was 16 mmHg. The Delta blood pressure [7] was -20 mmHg.
